# From PubChem BioAssay
# Rev-RRE block: HIV-1 Rev-RRE binding inhibitors, primary screen, biochemical, FRET, protein-RNA interaction | 0.79% of 97,000 active | P05866 | Rev peptide-RRE RNA binding | inhibition, % at 8 µM;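 active means inhibition above the screen-wide mean plus 3 SD, cut at about 35% in these data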;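 further: 0% = median DMSO wells and 100% = median Neomycin B control wells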
#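 Test system – labelled RRE RNA duplex and labelled Rev peptide · Reagent – labelled Rev peptide · Doses – one concentration, 8 µM nominal · Incubation – 5 + 15 min at 25 °C · Signal – FRET fluorescence readout · Read-out basis – % inhibition of FRET ratio versus controls · Control set – DMSO wells as 0% and neomycin B wells as 100% inhibition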
# EphB4 ephrin blk: EphB4-ephrin-B2 interaction antagonists, primary screen, biochemical, TNYL-RAW peptide probe, fluorescence polarization. Ephrin type-B receptor 4 (Homo sapiens), P54760. EphB4 LBD / TNYL-RAW-Alexa532 peptide. inhibition, % at 7 µM. 0.15% of 97,000 active. AID 720, 2007;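 active means inhibition above the screen-wide mean inhibition plus 3 SD, cut at about 15% in these data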;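 further: 0% = DMSO wells and 100% = excess unlabeled TNYL-RAW peptide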
# Plk1 PBD FP: Plk1 polo box domain binding inhibitors, primary screen, biochemical, fluorescence polarization; 0.13% of 97,000 active; Plk1 PBD phosphopeptide binding; Serine/threonine-protein kinase PLK1 (Homo sapiens), P53350; inhibition, %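 (tested at about 20 µM)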; AID 693, 2007; in the data active means inhibition above about 34%, passing the limit was not always enough
# PLK1 kinase inh: human PLK1 kinase inhibitors, primary screen, biochemical, TR-FRET. Serine/threonine-protein kinase PLK1 (Homo sapiens), P53350. recombinant PLK1 kinase, TR-FRET peptide phosphorylation. inhibition, % at 10 µM. 0.53% of 97,000 active;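 active means inhibition of 50% or more in the single-concentration screen; inactive means inhibition below 50%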;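 further: 0% = DMSO max control and 100% = H-89 dihydrochloride min control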
# PTPN22 act: LYP phosphatase activators, primary screen, biochemical, DiFMUP fluorescence, 2 µM | recombinant LYP; 0 = plate median, 100 = signal doubled | 0.11% of 96,000 active | Tyrosine-protein phosphatase non-receptor type 22 (Homo sapiens), Q9Y2R2 | activation, % at 2 µM;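 active means activation at 2 µM above a set limit, the mean plus 5 SD, cut at about 37% in these data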
# Target sequence (Q9Y2R2 whole entry, looked up): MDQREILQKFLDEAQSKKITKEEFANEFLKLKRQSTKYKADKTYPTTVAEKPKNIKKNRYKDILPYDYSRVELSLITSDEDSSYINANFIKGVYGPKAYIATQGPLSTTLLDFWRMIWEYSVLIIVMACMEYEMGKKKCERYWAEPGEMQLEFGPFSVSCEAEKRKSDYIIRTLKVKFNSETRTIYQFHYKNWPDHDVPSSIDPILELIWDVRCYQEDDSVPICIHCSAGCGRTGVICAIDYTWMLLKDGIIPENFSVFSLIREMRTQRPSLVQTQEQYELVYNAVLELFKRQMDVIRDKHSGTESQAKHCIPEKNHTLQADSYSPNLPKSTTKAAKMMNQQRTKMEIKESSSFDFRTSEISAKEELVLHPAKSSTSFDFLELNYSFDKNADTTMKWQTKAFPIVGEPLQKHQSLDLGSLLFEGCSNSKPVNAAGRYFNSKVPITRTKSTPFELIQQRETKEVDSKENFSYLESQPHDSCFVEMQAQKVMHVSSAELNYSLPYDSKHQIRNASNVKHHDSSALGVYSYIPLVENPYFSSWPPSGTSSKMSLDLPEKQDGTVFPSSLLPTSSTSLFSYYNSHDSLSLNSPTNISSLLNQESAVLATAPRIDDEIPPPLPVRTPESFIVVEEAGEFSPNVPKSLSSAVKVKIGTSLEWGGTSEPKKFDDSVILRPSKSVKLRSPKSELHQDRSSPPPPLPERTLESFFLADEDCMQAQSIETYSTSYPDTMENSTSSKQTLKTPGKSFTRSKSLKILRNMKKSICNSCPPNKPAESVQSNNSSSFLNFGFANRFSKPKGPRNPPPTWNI
# LYP inh 2: PTPN22 phosphatase inhibitors, primary screen, biochemical, DiFMUP fluorescence, 2 µM; Tyrosine-protein phosphatase non-receptor type 22 (Homo sapiens), Q9Y2R2; recombinant LYP catalytic domain; inhibition, % at 2 µM; 0.21% of 96,000 active;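 active means inhibition at 2 µM at or above a set limit, the screen mean plus 3 SD, cut at about 24% in these data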;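 further: 0% = DMSO with enzyme and 100% = enzyme fully blocked by orthovanadate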
# An asterisk follows results filed as active; nt = not tested or not shown; [ ] = remark or other dose. Sampled rows, rich in hits. Any-hit rate of the full collection: about 1.8%.
SMILES,Rev-RRE block,EphB4 ephrin blk,Plk1 PBD FP,PLK1 kinase inh,PTPN22 act,LYP inh 2
Cc1nc(-n2[nH]c3c(c2=O)CCCC3)[nH]c(=O)c1Cc1ccccc1,86.5*[fluorescence artefact?],-2.8,-23.2,-6.9,0.0,4.0
Clc1ccccc1-c1ccc(CN2CCN(c3ccccc3)CC2)o1,11.3,-1.5,5.9,3.9,5.9,-3.5
COc1ccc(OC)c2c1C(=O)c1ccccc1C2=O,75.1*[fluorescence artefact?],-1.7,31.6,-13.6,-2.9,5.7
CC(C)c1nc2n[nH]c(N)c2c2c1CCC2,6.7,-0.3,5.0,4.8,-1.2,0.6
CCOC(=O)c1cccc(C(=O)OCC)n1,4.1,5.9,-24.9,-1.2,-6.3,6.8
COCCn1c(CN2CCN(C)CC2)nc2c1c(=O)n(C)c(=O)n2C,0.0,2.6,-23.0,66.0*,nt,nt
N#Cc1cc(N)ccc1Sc1ccc(Cl)cc1,7.9,0.6,25.1,-7.3,14.7,-12.0
O=C1S/C(=C/c2ccc(N3CCOCC3)o2)C(=O)N1Cc1ccc(F)cc1,115.0*[fluorescence artefact?],-4.3,-33.8,-17.1,6.3,-2.0
NC(=O)CNC(=O)[C@@H]1CC2(CC(c3ccc(Cl)cc3)=NO2)CN1C(=O)c1ccccc1 (stereo partly drawn),4.9,2.7,-3.9,-11.8,2.8,-0.2
c1ccc(-c2ccc(-c3cnc4n3CCCCC4)cc2)cc1,10.1,4.5,-23.4,-29.1,2.5,-0.8
CN(CC(CC(=O)Nc1nncs1)c1ccccc1)S(=O)(=O)c1ccc(Br)cc1 (stereo not drawn),11.3,-0.8,35.1,-9.7,16.1,-16.8
O=C(CSc1nnc(-c2ccccn2)n1Cc1ccccc1)NC1CCCC1,7.2,15.8*,4.0,3.5,3.8,-6.4
CN(C)C=Nc1ncc2c([nH]c3ccccc32)c1C#N,1.3,-1.2,0.4,0.8,-0.7,-0.7
CCOC(=O)C1=C(N)OC2=C(C(=O)CC(C)(C)C2)C1c1ccco1 (stereo not drawn),7.4,-0.2,11.7,-14.5,9.8,-14.0
CCn1c(SC(C)C(=O)OC)nnc1-c1c[nH]c2ccccc12 (stereo not drawn),3.0,-4.4,5.8,64.5*,nt,nt
O=C1CN(Cc2ccccc2)C(=NCc2ccco2)S1,-3.0,0.3,-21.1,-8.9,-13.2,12.6
CC(=O)N1CCc2cc(C(=O)CN3CCCN(Cc4ccc(F)cc4)C3)ccc21,-2.6,-3.2,19.3,67.8*,2.1,-2.7
O=C(c1cc2ccccn2n1)N1CCCC1,6.8,-5.6,15.5,-10.9,2.3,-4.7
Cc1nn(C(=O)c2c([N+](=O)[O-])cnn2C)c(C)c1Cl,-2.1,-5.7,-5.1,-12.8,13.9,-14.4
CSc1nnc(C)c(/C=C/Nc2ccc(Cl)cc2)n1,41.9*,-1.7,-38.6,-15.1,1.7,2.4
CCOc1ccc(N(CC(=O)Nc2ccc3c(c2)OCCO3)S(=O)(=O)c2c(C)noc2C)cc1,7.9,3.4,8.7,-1.2,-6.5,3.7
CC(=O)Nc1cccc(NC(=O)C2CCCN2C(=O)Nc2ccccc2C)c1 (stereo not drawn),3.0,1.0,5.5,0.4,0.3,-2.3
O=C1S/C(=C\c2ccc(N3CCOCC3)o2)C(=O)N1Cc1ccc(F)cc1,117.2*[fluorescence artefact?],8.1,-114.2,-5.9,-6.4,8.7
Cc1nnc(SCC(=O)NC2CC2)n1CCc1ccccc1,6.0,4.1,4.1,-14.5,0.8,-2.8
Cc1nnc2sc(-c3ccc(NC(=O)c4ccc(-c5ccc(Cl)cc5Cl)o4)cc3)nn12,18.9,-6.5,-10.2,-19.1,-32.4,31.8*
SMILES,Rev-RRE block,EphB4 ephrin blk,Plk1 PBD FP,PLK1 kinase inh,PTPN22 act,LYP inh 2
CC(C)c1nc2n[nH]c(N)c2c2c1CSC(C)(C)C2,1.9,-7.6,-13.8,58.9*,6.9,-4.2
O=C(COc1ccc(-c2ccccc2)cc1)N1CCN(S(=O)(=O)Cc2ccccc2)CC1,8.3,-5.6,-8.7,-7.3,-1.8,4.3
O=C(O)c1ccc(CSc2n[nH]c(-c3ccco3)n2)cc1,19.6,15.4*,-4.1,1.3,-7.1,4.4
Cc1ccc(NC(=O)/C(C#N)=C/c2ccc(C)s2)c(C)c1,36.7*,-1.5,-19.7,-9.1,-5.7,6.3
Cc1ccc(S(=O)(=O)N[C@H](C(=O)Oc2ccc3c(C(F)(F)F)cc(=O)oc3c2)c2ccccc2)cc1,58.2*,-5.2,12.3,-13.5,-13.4,15.2
C/C(N)=C(/C#N)C(=O)CSc1nnc(NC(C)C)s1,-1.5,5.3,5.2,-8.7,-7.6,5.2
O=C(N/N=C/c1cc(Br)ccc1O)C(=O)Nc1ccccc1OC(F)(F)C(F)F,48.6*,-2.6,1.6,-13.3,-19.0,23.3
O=c1[nH]c(SCc2nc3c(cnn3-c3ccccc3)c(=O)[nH]2)nc2ccccc12,8.6,-2.4,23.6,17.7,-8.0,12.8
O=C(c1cc2ccccn2n1)N1CCN(Cc2ccccc2)CC1,nt,nt,-6.5,54.2*,-1.4,-0.1
CCOC(=O)c1ccc(NC(=O)CCc2nc(-c3ccc(Cl)cc3)no2)cc1,8.1,1.1,7.9,-4.2,5.5,-9.2
CCCOc1ccc(N)cc1N,101.0*[fluorescence artefact?],10.6,1.1,-1.8,-3.7,3.4
COc1ccc(/C=C/C(=O)c2c(O)cc(C)oc2=O)c(OC)c1,89.5*[fluorescence artefact?],5.0,2.1,-26.5,-5.9,8.2
CCCC(=O)Nc1nc2c(OC)ccc(OC)c2s1,0.1,-1.6,0.3,62.7*,nt,nt
O=C(Cn1c2ccccc2c(=O)c2ccccc21)N/N=C/c1cc([N+](=O)[O-])ccc1N1CCCCCC1,-20.4,-1.2,17.3,-3.1,-25.1,27.5*
Cc1nc(NC(C)C)c2cnn(CCc3ccccc3)c2n1,0.6,9.4,-12.8,-2.1,-7.7,7.5
COC(=O)CC(NS(=O)(=O)c1cccs1)c1ccccc1Cl (stereo not drawn),2.5,-0.3,24.2,-14.2,-6.0,7.4
COC(=O)C1=C(C(=O)OC)SC(=C2C(=S)C(C)(C)N(C(=O)CC(C)C)c3ccccc32)S1,-2.5,-4.5,19.1,-5.0,1.0,-1.1
CCOC(=O)/C(=C\Nc1ccccc1C(F)(F)F)Sc1ncc(C(F)(F)F)cc1Cl,18.5,9.7,24.7,-0.4,-0.2,-0.6
CCCCCCCCCCCC(=O)N/N=C/c1ccco1,10.5,6.2,-23.1,-3.8,-9.7,5.8
CC1(c2cccs2)CC(c2cccs2)=C(C#N)C(=O)N1 (stereo not drawn),9.6,0.6,-7.6,-11.3,-6.3,5.9
Cc1nc(N)sc1N=Nc1ccc(F)cc1,3.9,-6.1,-4.9,58.6*,8.8,-10.6
